Results published in ChEMBL document CHEMBL1828582, “Synthesis and Na+/H+ exchanger inhibitory activity of benzoylguanidine derivatives” (Eur J Med Chem, 2011).

Tests used:
[1] = Antiischemic activity against Na2S2O4-induced hypoxia/reoxygenation cell injury in neonatal rat primary cardiac myocytes assessed as cell viability at 10^-4 mol/L by MTT assay; assay type: functional; details: Cardiac muscle cell
In short: (§1)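 Neonatal rat primary cardiomyocytes, six wells per group. Hypoxia induced with 50 mmol/L Na2S2O4 in serum-free DMEM for 2 h, then reoxygenated 4 h in DMEM with 10% serum. Drug added in serum-free DMEM 1 h before reoxygenation, final 10^-6, 10^-5, 10^-4 mol/L. MTT (5 mg/mL) for 4 h, formazan dissolved in DMSO, A490. Survival = treated OD/normal control OD.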

[2] = Antiischemic activity against Na2S2O4-induced hypoxia/reoxygenation cell injury in neonatal rat primary cardiac myocytes assessed as increase in cell survival rate at 10^-4 mol/L by MTT assay; assay type: functional, Cardiac muscle cell; in short: as §1
[3] = Antiischemic activity against Na2S2O4-induced hypoxia/reoxygenation cell injury in neonatal rat primary cardiac myocytes assessed as cell viability at 10^-6 mol/L by MTT assay; assay type: functional; details: Cardiac muscle cell; in short: as §1
[4] = Antiischemic activity against Na2S2O4-induced hypoxia/reoxygenation cell injury in neonatal rat primary cardiac myocytes assessed as cell viability at 10^-5 mol/L by MTT assay; assay type: functional; details: Cardiac muscle cell; in short: as §1
[5] = Antiischemic activity against Na2S2O4-induced hypoxia/reoxygenation cell injury in neonatal rat primary cardiac myocytes assessed as increase in cell survival rate at 10^-5 mol/L by MTT assay; assay type: functional, Cardiac muscle cell; in short: as §1
[6] = Antiischemic activity against Na2S2O4-induced hypoxia/reoxygenation cell injury in neonatal rat primary cardiac myocytes assessed as increase in cell survival rate at 10^-6 mol/L by MTT assay; assay type: functional, Cardiac muscle cell; in short: as §1

Structure (SMILES)	MTT OD at 100 µM [1] [absorbance]	Activity [2] [%]	MTT OD at 1 µM [3] [absorbance]	MTT OD at 10 µM [4] [absorbance]	Activity [5] [%]	Activity [6] [%]
COc1ccc(CN2CCN(Cc3ccc(C(=O)N=C(N)N)cc3[N+](=O)[O-])CC2)c(OC)c1OC	0.532	69.24	0.37	0.44	59.78	50.41
COc1ccc(CN2CCN(CCOc3ccc(C(=O)NC(=N)N)cc3NC(=O)c3ccc(Cl)cc3Cl)CC2)c(OC)c1OC	0.488	58.33	0.362	0.409	55.52	49.27
COc1ccc(CN2CCN(CCOc3ccc(C(=O)NC(=N)N)cc3NC(=O)c3sccc3C)CC2)c(OC)c1OC	0.556	72.41	0.391	0.454	61.63	53.22
COc1ccc(CN2CCN(CCOc3ccc(C(=O)NC(=N)N)cc3NC(=O)c3ccccc3[N+](=O)[O-])CC2)c(OC)c1OC	0.434	56.48	0.353	0.379	51.45	48.05
